# T cruzi repl: T. cruzi replication inhibition. inhibition, % (no concentration beside the values). T. cruzi beta-gal in NIH3T3, luminescence, 90 h. 300,000 tested, 1.4% active;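 active means mean inhibition across valid replicates above about 55%, limit read from the data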;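 further: signal also drops with host cell toxicity which is not excluded here; 0% = plate median of DMSO wells and 100% = zero luminescence signal; higher percent means less beta-gal luminescence so fewer parasites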
#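 System: Mouse NIH/3T3 fibroblasts infected with β-gal-expressing T. cruzi Tulahuen C4 | Quantity: NIH/3T3 cells, 5,000 per well | Reagent: 5000 reporter trypomastigotes per well | Dosing: Compound pinned at 50 nL/well, DMSO | Schedule: 3 h host attachment, then at least 90 h co-culture | Detection: GalScreen luminescence, 60 min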
# Beta cell apopt: beta cell apoptosis inhibition; 300,000 tested, 0.8% active; AID 435005; INS-1E cytokine-induced death, ATP luminescence, 48 h; percent of positive-control rescue, neutral wells zero; protection from apoptosis, % (concentration not given with the values);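 active means Every replicate reaches about 75%, or at least half do and their mean reaches it too, limit read from the data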;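 further: 0% = cytokine-treated negative control wells and 100% = positive control rescue; higher means more ATP so stronger rescue from cytokine killing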
# CSC inhib: blocks cancer stem cells. cancer stem cell-like cells viability, luminescence. inhibition, % at 7.5 µM. 300,000 tested, 1.1% active. AID 2717; in the data active means inhibition above about 75%; tested in HMLE shEcad cells
# Efflux pump inh: blocks antifungal efflux pumps in multiplex yeast assay | S. cerevisiae Candida pump triplex, Nile Red efflux | inhibition, % at 10 µM | 330,000 tested, 0.44% active | AID 485275;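 active means plate passing quality check with inhibition over a set limit, or well fluorescence over plate mean plus 4 SD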;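 further: Nile Red retained in pooled yeast measured as flow cytometry median fluorescence; 0% = buffer negative control and 100% = Enniatin B positive control; higher means more Nile Red kept so more efflux inhibition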
# SUMO Mot1 rescue: SUMOylation pathway inhibition by Mot1-301 growth rescue; 320,000 tested, 1% active; S. cerevisiae Mot1-301 growth rescue, ATP luminescence, 38.5C; percent above DMSO median, 100 means doubled; growth rescue, % at 18.8 µM;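 active means every valid replicate shows activation above 250% relative to neutral control wells; inactive means the rest, any valid replicate at or below 250%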;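 further: OY570 slx delta 5 strain wells were the positive control but not used for scaling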
# WT yeast gro inh: growth inhibition of WT yeast, mitochondrial fusion screen; mitochondrial fusion phenotypic screen, WT strain; inhibition, % at 10 µM; 190,000 tested, 2.1% active; AID 1362; in the data active means inhibition above about 58%; tested in S. cerevisiae
# * = called active by the depositor; u = inconclusive; x = no result given. Most compounds without a hit are left out; they make up all but 4.8% or so of the library.
SMILES,T cruzi repl,Beta cell apopt,CSC inhib,Efflux pump inh,SUMO Mot1 rescue,WT yeast gro inh
O=S(=O)(c1ccc(F)cc1)c1snnc1-c1ccccc1,4,-9,67,0,214,-13
CC(=O)Nc1nc(COc2ccccc2)cs1,5,-3,-1,0,-7,18
Cc1cc(C)cc(NC(=O)OCCN2CCN(Cc3ccccc3)CCC2=O)c1,5,0,-17,0,-12,-8
COc1ccc(NC(=S)NCCc2ccc(Cl)cc2)c(OC)c1,6,4,-11,0,24,67*
Cc1nc2c(-c3ccc(F)cc3)c(C)nn2c(C)c1CCC(=O)N1CCC(Cc2ccccc2)CC1,23,0,17,1,-5,65*
Cc1cc(C)n(CC(=O)N2CCCC(C(=O)c3cccc(OC(C)C)c3)C2)n1 (stereo unspecified),11,4,7,0,-1,5
CC(/C=N/n1c(-c2cc(C)[nH]n2)n[nH]c1=S)=C\c1ccco1,-8,-7,-20,0,-11,x
NCCCC[C@H]1CNC(=O)C(=O)N1CCCCC1CCCCC1,-2,-7,-4,0,109,x
COc1ccc(C(NC(=O)c2cccnc2)c2cc(Cl)c3cccnc3c2O)cc1OC (stereo unspecified),u,91*,x,0,27,-21
COc1ccc(-c2nc(N3CCN(C)CC3)sc2-c2ccc(OC)cc2)cc1,41,7,36,0,-13,x
COc1nc(OCC#N)nc(N2CCCCC2)n1,11,-7,-13,0,-30,-8
O=S(Cc1ccc(Br)cc1)Cc1nnc(SCc2c(F)cccc2Cl)n1-c1ccccc1 (stereo unspecified),7,35,3,0,-13,77*
COc1cccc(CN2CCC(N(CCc3ccccc3)Cc3ccccc3)CC2)c1OC,25,113*,77*,0,8,39
COc1ccccc1NC(=O)c1ccc2c(c1)N(CC(=O)NC(C)C)C(=O)C(C)(C)O2,16,-5,-10,0,-11,x
O=C(COC(=O)c1ccc(Br)o1)Nc1ncc(Cl)cc1Cl,-5,-9,-5,0,-7,-2
Cc1ccc(S(=O)(=O)/N=C2\C=C(Nc3cccc(C(=O)O)c3)C(=O)c3ccccc32)c(C)c1,-10,95*,65,0,121,x
CC(C)(C)c1ccc(-c2nc(N)nc(N)n2)cc1,-18,-4,-11,0,-4,x
CC(=O)N1CCCc2ccc(NS(=O)(=O)c3ccccc3)cc21,-8,3,3,0,13,x
CC(=O)Nc1ccc(-c2csc(NC(=O)Cc3cccc(F)c3)n2)cc1,12,10,90*,0,42,x
O=C(O)CNc1nc(-c2ccccc2)nc2c1oc1ccccc12,6,-6,-1,0,26,x
Cn1cc(C(=O)N/N=C/C2=C(N3CCOCC3)C(=C\c3ccccc3)/CC2)ccc1=O,-12,7,-12,1,-5,3
Cc1ccc(-c2cc(C(F)F)n3ncc(C(=O)N4CCN5CCCC5C4)c3n2)cc1 (stereo unspecified),3,7,-8,0,-1,66*
CCN1C(=O)C(CC(=O)Nc2ccc(Br)cc2)N(CCCc2ccccc2)C1=S (stereo unspecified),56*,27,-15,0,0,47
O=C(Nc1ccc([N+](=O)[O-])cc1)Nc1ccc(N2CCOCC2)c2nonc12,71*,3,-4,0,-20,79*
Clc1ccc2[nH]cc(-c3nnnn3-c3ccc4ccccc4c3)c2c1,69*,31,15,0,-6,8
COc1ccc(CNC(=O)CN(Cc2ccccc2F)C(=O)c2csnn2)cc1,22,-1,-4,0,265,x
COC(=O)c1cc2c(N)c(C(=O)c3ccccc3)sc2nc1C(OC)OC,11,2,-7,0,9,x
CC(C)SC1=NC(C)(C)C=C(/C=C/c2c(Cl)cccc2Cl)N1,-7,-3,13,0,-18,66*
CN(C1=C(NC(=O)c2ccc(Cl)cc2)C(=O)c2ccccc2C1=O)c1ccccc1,-5,93*,64,-5,-16,73*
O=C1CC(c2cc(Br)ccc2F)c2cc3c(cc2N1)CCC3 (stereo unspecified),-10,40,82*,0,75,-2

# Compound activity deposited in PubChem by several laboratories.
